The list is not random: actives were taken first. Their share in the collection is about 1.3%.
Xi reactivation: reactivates the inactive X chromosome in mouse fibroblasts; XiGFP mouse fibroblasts, % GFP-positive cells imaging, 3 d; cells co-treated with 5-aza-dC sensitizer; scaled so ellipticine positive control = 100%; activation, % at 7.58 µM; actives 0.055% (n = 360,000);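 active means mean normalized replicate activation at least 10% and every replicate at or above 10%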;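 further: 0% = median of on-plate neutral control wells and 100% = ellipticine 6 µM median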
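System: XiGFP fibroblasts, SV40-immortalized. Medium: DMEM plus 5-aza-dC sensitizer. Doses: single point. Timing: 3 d treatment, 15 min room-temperature fixation. Control set: ellipticine 6 µM.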
TPT1 inh: inhibitors of Candida albicans tRNA 2'-phosphotransferase TPT1. AID 1962. recombinant caTPT1, FP RNA substrate dephosphorylation. actives 0.81% (n = 300,000). inhibition, % at 5 µM;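 active means inhibition above the mean of all tested compounds plus 3 SD, set per screening campaign, cut at about 24% in these data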;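 further: plate controls were DMSO alone for no effect and ferristatin control at 100 nM for full effect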
CSN inh: CSN deneddylation inhibition; Q92905; Purified CSN, SCF-Nedd8-OG deneddylation, fluorescence polarization; inhibition, % at 12.5 µM; actives 0.38% (n = 360,000);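 active means pattern-corrected inhibition above about 35%, with an unprinted fluorescence ratio check between 0.5 and 1.5, limit read from the data, passing the limit was not always enough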;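 further: 0% = enzyme with substrate and 100% = substrate without enzyme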
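Schedule: reaction 90 min, room temperature / Assay system: HEK293T-derived human Csn5 enzyme / Input: Csn5 at 0.24 nM final / Measure: inhibition of Csn5 cleavage, % / Control set: substrate-only high control, full reaction low control / Technique: fluorescence polarization of the substrate / Buffer or medium: Tris/NaCl/DTT buffer, pH 7.5 / Reagent: SCFSkp2-Nedd8OG substrate at 10 nM final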
HNF4A DNA FP: change in binding of human HNF4 alpha to DNA; P41235; HNF4a-FITC DNA binding, fluorescence polarization, 1 h; activity change, % at 10 µM; actives 0.3% (n = 360,000); in the data active means activity change above about 30%, passing the limit was not always enough
aDG glyco up: alpha-DG glycosylation activation; activation, % at 10 µM; Pro5-aDG cells, alpha-DG glycosylation AlphaScreen (IIH6); 0% Pro5, 100% B10-LARGE cell signal; AID 624168; actives 0.22% (n = 360,000);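 active means activation of at least 8% versus controls, or a plate z-score of at least 8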;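 further: Pro5 are CHO cells carrying HIG-tagged alpha-DG that lacks glycosylation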
Rpn11 block: inhibitors of human proteasome Rpn11; inhibition, % at 20 µM; actives 0.59% (n = 360,000); AID 588493; O00487; human 26S proteasome, Ub4-pepOG fluorescence polarization; 20S core pre-blocked with epoxomicin;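 active means inhibition at 20 µM, scaled to each plate's controls, above about 33%, limit read from the data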
Rpn11 inh conf: Rpn11 inhibition confirmation, single concentration | shares compounds with Rpn11 block | purified human 26S proteasome, Ub4-pepOG fluorescence polarization; proteasome pretreated with epoxomicin | inhibition, % at 20 µM | actives 29% (n = 1,900)
MMP-2 inh: MMP-2 (human) inhibition counter-screen. shares compounds with Rpn11 block. recombinant MMP-2, FRET peptide cleavage fluorescence. inhibition, % at 20 µM. actives 4% (n = 1,900). AID 602330;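 further: human MMP-2 activated beforehand with APMA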
Target sequence (P08253 whole entry, looked up): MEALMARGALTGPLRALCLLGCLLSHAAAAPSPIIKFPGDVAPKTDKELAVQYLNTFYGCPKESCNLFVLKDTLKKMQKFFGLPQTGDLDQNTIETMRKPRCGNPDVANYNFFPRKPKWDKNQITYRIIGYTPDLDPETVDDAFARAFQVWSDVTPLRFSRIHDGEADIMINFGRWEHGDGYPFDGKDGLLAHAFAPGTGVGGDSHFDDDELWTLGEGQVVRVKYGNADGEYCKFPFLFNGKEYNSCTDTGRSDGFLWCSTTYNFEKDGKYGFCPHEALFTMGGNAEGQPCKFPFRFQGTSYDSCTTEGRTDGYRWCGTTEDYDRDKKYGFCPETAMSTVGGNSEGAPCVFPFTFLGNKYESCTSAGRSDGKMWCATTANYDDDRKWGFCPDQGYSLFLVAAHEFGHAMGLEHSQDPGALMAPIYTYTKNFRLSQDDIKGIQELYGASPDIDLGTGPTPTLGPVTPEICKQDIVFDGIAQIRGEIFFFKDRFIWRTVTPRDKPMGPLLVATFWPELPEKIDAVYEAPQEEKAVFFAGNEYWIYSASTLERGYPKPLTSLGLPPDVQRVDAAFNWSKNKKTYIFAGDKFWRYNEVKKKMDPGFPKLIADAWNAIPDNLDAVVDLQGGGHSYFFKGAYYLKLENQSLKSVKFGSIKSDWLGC
Thrombin inh: blocks bovine thrombin, flagging nonselective RPN11 hits; actives 13% (n = 1,900); bovine thrombin cleavage of Ub4-pepOG, fluorescence polarization; shares compounds with Rpn11 block; inhibition, % at 20 µM; AID 602333;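 active means mean inhibition at least 40% at 20 µM, or signal 3 deviations below plate average, so some actives read negative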;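 further: plate controls were thrombin with DMSO for no effect and buffer wells lacking thrombin for full effect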
An asterisk follows results filed as active; . = no result given; + = active, no number; ! = repeats disagree. Unless noted, no stated cut-off is given here; in the data, active means inhibition above about 40%; inactive means the rest.

SMILES | Xi reactivation | TPT1 inh | CSN inh | HNF4A DNA FP | aDG glyco up | Rpn11 block | Rpn11 inh conf | MMP-2 inh | Thrombin inh
C#CCOCCOCCOCCNc1nc(N2CCN(C(=O)CCCCCCCCCCNC(=O)Cn3cc(CCCCCN)nn3)CC2)nc(N2CCN(C(=O)CCCCCCCCCCNC(=O)[C@@H](CCSC)n3cc(CCO)nn3)CC2)n1 | . | 0.9 | 13.2 | 15.6 | 0.2 | 41.5* | 26.4 | 4.5 | 3.3
Cn1nc([N+](=O)[O-])nc1Sc1cccc2cccnc12 | 0.0 | -1.7 | 0.2 | -5.3 | 0.1 | 46.2* | 8.4 | -32.9 | -10.7
O=C(NCCCN1CCCCCC1)c1cc2c(=O)oc3ccccc3c2s1 | 0.1 | 1.3 | 10.6 | 18.3 | -0.2 | 63.8* | 0.9 | 16.4 | -6.0
Cn1c(C(=O)NN)cc2cc(Oc3ccccc3)ccc21 | 0.0 | -0.1 | -2.8 | 0.2 | -0.1 | 0.8 | . | . | .
C[C@@H]1CN([C@@H](C)CO)C(=O)c2cc(NS(=O)(=O)c3ccccc3)ccc2O[C@@H](C)CCCCO[C@H]1CN(C)C | 0.0 | . | . | . | . | . | . | . | .
C/C(=N\NC(=O)C(=O)Nc1ccc(C)c(Cl)c1)c1ccncc1 | 0.0 | 1.0 | 14.6 | -1.9 | 0.8 | 90.2* | 1.4 | -35.5 | -40.8
CC(C)Cc1nnc(NC(=O)Cc2cccs2)s1 | 0.0 | 18.0 | 25.6 | 23.1 | 0.1 | 52.5* | 81.4* | 30.8 | 39.4
CCCCCCSc1cc(-c2nc3cc(C)ccn3c2NC2CCCCC2)ccc1OC | 0.0 | 8.3 | 16.8 | 25.7 | 1.1 | 52.5* | 11.0 | 7.4 | -12.4
Cc1cccc(C)c1NC(=O)c1ccc([N+](=O)[O-])s1 | 0.0 | 0.6 | 1.8 | -0.2 | 1.2 | 5.6 | . | . | .
COc1ccc2c3c(n(C)c2c1)[C@H](CO)N(CC1CC1)CC31CCN(C(=O)CC2CC2)CC1 | 0.3 | . | . | . | . | . | . | . | .
COc1ccc(N/C=C2/Sc3ccccc3NC2=O)cc1 | 0.2 | -3.0 | -0.5 | -0.3 | 0.1 | -6.2 | . | . | .
CCC(C)Sc1ccc(-c2nc3cc(C)ccn3c2NC2CCCCC2)cc1 (stereo unspecified) | 0.3 | . | 21.3 | 44.6*! | 4.7 | 115.1* | 8.7 | -43.3 | -2.5
S=C(NNc1ccnc2cc(Cl)ccc12)Nc1ccc(Cl)cc1Cl | -0.1 | 9.8 | 10.4 | -9.1 | 0.9 | 44.4* | 14.9 | 47.9* | -40.5
COc1ccc2c3c([nH]c2c1)[C@@H](CO)N(S(C)(=O)=O)CC31CCN(Cc2ccccc2)CC1 | 0.4 | . | . | . | . | . | . | . | .
COc1ccc(NC(=O)c2ccc(C)cc2Cl)c([N+](=O)[O-])c1 | . | 1.8 | 4.8 | -5.0 | -0.4 | 48.0* | -6.1 | -25.6 | -8.3
COc1cccc(/C=N/NC(=O)c2[nH]c(C)c(C(=O)N/N=C/c3cccc(OC)c3)c2C)c1 | -0.1 | 1.7 | -0.2 | -1.3 | -0.1 | 57.2* | 44.8* | -2.0 | 1.8
COc1ccc(C(=O)OCC(N)=O)cc1[N+](=O)[O-] | 0.0 | 1.6 | -5.1 | 0.0 | -0.2 | 3.4 | . | . | .
Cc1cc2c(c(=O)n1C1CC1)C(c1cccc(Cl)c1)C(C#N)=C(N)O2 (stereo unspecified) | . | -0.8 | 0.8 | 27.7 | 0.2 | + | 7.8 | -0.9 | 7.0
Cc1cc(C(=O)Nc2c(C)n(C)n(-c3ccccc3)c2=O)c2ccccc2n1 | . | -5.7 | 1.7 | 1.6 | -0.2 | -5.3 | . | . | .
O=C(O)CCN1C(=O)/C(=C\c2ccncc2)SC1=S | -0.1 | 0.1 | -2.0 | -6.2 | 0.2 | 7.3 | . | . | .
Cc1ccc(S(=O)(=O)N2[C@@H](c3ccc(Cl)c(Cl)c3)C(C(=O)O)=C[C@H]2CC2CCCC2)cc1 | 0.3 | . | 8.6 | -3.4 | 0.0 | 57.1* | 18.7 | -10.6 | 12.5
CC(C)[C@H]1CC=CC[C@@H](C)Oc2ccccc2C(=O)N(C)[C@H](C)C(=O)N1 (mixture of isomers) | 0.4 | . | . | . | . | . | . | . | .
COc1cccc(NC(=O)CN(C)C(=O)c2cc(-c3ccco3)nc3ccccc23)c1 | 0.0 | -0.2 | 10.6 | -3.0 | -0.3 | -2.1 | . | . | .
COc1ccccc1Cc1c(-c2cccc(Br)c2)nc2ccc(Cl)cn12 | 0.2 | . | 14.7 | 33.9 | 0.1 | 57.5* | 60.2* | -8.1 | 39.3
Cc1ccc(C)c(OCCn2cc(/C=C(/C#N)C(=O)NCC3CCCO3)c3ccccc32)c1 (stereo unspecified) | -0.1 | 10.5 | -3.5 | 1.2 | -0.2 | 100.4* | 71.8* | -0.6 | 27.7
SMILES | Xi reactivation | TPT1 inh | CSN inh | HNF4A DNA FP | aDG glyco up | Rpn11 block | Rpn11 inh conf | MMP-2 inh | Thrombin inh
C=C(c1ccccc1)c1ccc(N(C)C)cc1 | 0.6 | -0.8 | 11.9 | -1.1 | 0.2 | -7.5 | . | . | .
O=C(N/N=C\c1ccc(-c2ccc([N+](=O)[O-])cc2)o1)C1COc2ccccc2O1 (stereo unspecified) | 0.3 | 21.6 | -11.6 | 9.7 | 0.1 | 39.2* | 46.5* | 4.9 | -22.6
CCOC(=O)c1c(NC(=O)CC)sc2c1CCN(Cc1ccccc1)C2 | 0.0 | 2.7 | 1.9 | 5.8 | 0.0 | -1.9 | . | . | .
COc1ccccc1Cc1c(-c2ccc(C)cc2)nc2ccc(Br)cn12 | 0.1 | . | 99.9* | 11.0 | -0.1 | 48.4* | 6.6 | -37.2 | 0.5
CCC(=O)Nc1ccc2c(c1)C(=O)N(C)C[C@H](OC)[C@@H](C)CN(CCC(F)(F)F)[C@@H](C)CO2 | 0.4 | . | . | . | . | . | . | . | .
CC(=O)Nc1ccc2c(c1)CC(=O)N(C)C[C@H](C)[C@H](CN(C)C(=O)OC(C)(C)C)O2 | 0.3 | . | . | . | . | . | . | . | .
O=C(COC(=O)c1ccc(S(=O)(=O)N2CCc3ccccc3C2)cc1)NC1CCS(=O)(=O)C1 (stereo unspecified) | 0.2 | 0.0 | 1.0 | 0.4 | 0.0 | 48.6* | -11.9 | 25.4 | -22.4
CN(C)CC(=O)N1[C@@H](CO)[C@H](c2ccccc2)C12CN(C(=O)C1CCCC1)C2 | -0.1 | . | . | . | . | . | . | . | .
Cc1ccc(NC(=O)CN(C)C(=O)c2cccc(-n3cccc3)c2)cc1 | 0.1 | . | 29.2 | -39.4 | -0.1 | 56.6* | 85.5* | 28.6 | 21.3
CCN(CC)c1cc(C(F)(F)F)nc(-c2ccccn2)n1 | . | 1.7 | 0.3 | 4.4 | 0.2 | 143.9* | -10.7 | -12.4 | -21.2
CCOC(=O)c1nn(-c2ccccc2)cc1O | 0.3 | -2.7 | 0.6 | -2.6 | -0.1 | -5.4 | . | . | .
Brc1ccccc1C1CC(c2ccccc2)=Nc2ccccc2N1 (stereo unspecified) | 0.0 | 7.8 | 2.0 | 13.4 | 0.0 | 40.7* | 21.5 | 15.9 | 15.0

High-throughput results from PubChem.
